The source of these data is ChEMBL document CHEMBL3227925, “Structure-activity relationship in a new series of atropine analogues. 1. N,N'-Disubstituted 6,7-diazabicyclo[3.2.2]nonane derivatives” (J Med Chem, 1979).

Each structure is given as a SMILES string. Where a name gives a salt, the structure may show the parent alone. The source made the active and inactive calls. No cut-off for these calls is given here.

The species named for series [1] is Cavia porcellus. The experiment in a line: Competitive antagonist activity at muscarinic acetylcholine receptor in guinea pig ileum assessed as inhibition of acetylcholine-induced contraction at 1.1X10'-8 M. Format: tissue-based. Put shortly:
(§1)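 Guinea pig ileum (~2 cm, freshly killed animals) in a 10-mL Tyrode bath at 37 °C, air-bubbled, isotonic lever recording. Acetylcholine dose-response curves recorded alone and with antagonist present at a single fixed concentration (1×10^-8 or 1.1×10^-8 M). The curves were compared for shift.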

Series [2] in a line: Antagonist activity at muscarinic acetylcholine receptor in guinea pig ileum assessed as inhibition of acetylcholine-induced contraction. Format: tissue-based, Cavia porcellus. An outline of the steps:
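Ileum segments (~2 cm) from freshly killed guinea pigs in a 10-mL organ bath of Tyrode solution at 37 °C, air-bubbled. Isotonic contractions recorded. Acetylcholine dose-response curves run without and with antagonist. Affinity constants calculated from the dose ratio. Values are means of two to four separate experiments ± SD.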

Series [3] can be described thus: Displacement of [3H]4-NMPB from muscarinic acetylcholine receptor in mouse brain. Format: tissue-based.
Series [4] in a line: Toxicity in ip dosed mouse. Format: organism-based. Conditions: in vivo. Put shortly:
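Preliminary LD50 determination in mice given the drugs intraperitoneally.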

The species named for series [5] is Cavia porcellus. The experiment in a line: Competitive antagonist activity at muscarinic acetylcholine receptor in guinea pig ileum assessed as inhibition of acetylcholine-induced contraction at 1X10'-8 M. Format: tissue-based. An outline of the steps:
as §1

Take `CN1[C@@H]2CC[C@@H](C[C@H](OC(=O)C(CO)c3ccccc3)C2)N1C` (stereo in doubt; 5) [listing 1 of 2 here]: the inhibition result in series [1] was “Active”.
The Kd is a measure of binding affinity in units of concentration. As to `CN1[C@@H]2CC[C@@H](C[C@H](OC(=O)C(CO)c3ccccc3)C2)N1C` (stereo in doubt; 5) [listing 2 of 2 here], the dissociation constant (Kd) came out at 1.6 nM in series [2] and 2.1 nM in series [3].
Regarding `CN1[C@@H]2CC[C@@H](C[C@H](OC(=O)C(CO)c3ccccc3)C2)N1C` (stereo not given in full), the Kd in series [2] was 0.091 nM.
What is called LD50 is the dose at which mortality reaches 50%. A high value points to lower toxicity. Turning to `CN1[C@@H]2CC[C@@H](C[C@H](OC(=O)C(CO)c3ccccc3)C2)N1C` (stereo in doubt; 1), in series [2], the dissociation constant (Kd) stood at 1.7 nM. In series [4], the LD50 was found to be 150 mg/kg.
With `CN1[C@@H]2CC[C@H]1C[C@@H](OC(=O)C(CO)c1ccccc1)C2` (stereo not given in full) [ATROPINE SULFATE], the Kd in series [2] is 0.49 nM.
Take `CN1[C@@H]2CC[C@@H](C[C@H](OC(=O)C(CO)c3ccccc3)C2)N1C` (stereo in doubt; 4): the Kd in series [2] is 170 nM.
`CN1[C@@H]2CC[C@@H](C[C@H](OC(=O)C(CO)c3ccccc3)C2)N1C` (stereo in doubt; 2) [listing 1 of 2 here]: the Kd in series [2] was 0.066 nM.
Consider `CN1[C@@H]2CC[C@@H](C[C@H](OC(=O)C(CO)c3ccccc3)C2)N1C` (stereo in doubt; 2) [listing 2 of 2 here], for which the inhibition entry in series [5] is “Active”.
